Tests used:
[1] = Inhibition of Abl kinase at 1 uM
[2] = Plasma concentration in human HCT116 cells xenografted in mouse at 30 mg/kg, po after 8 hrs; type: ADME, organism-based, HCT-116; design: dose 30 mg/kg, route oral
[3] = target: Serine/threonine-protein kinase Sgk1 (Homo sapiens) (UniProt O00141); assay: Activity of human SGK kinase at 1 uM
Summary of the method: (§1)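 Single-point screen in a 226-kinase panel run by an outside service. Test compound at 1 μM with ATP at 10 μM in every assay. Other assay conditions are not given.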

[4] = target: Tyrosine-protein kinase Lyn (Homo sapiens) (UniProt P07948); assay: Activity of human Lyn kinase at 1 uM
Summary of the method: (§2)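 Single-point kinase profiling: each kinase in a 226-kinase panel tested with compound at 1 μM and ATP at 10 μM in every assay, run by an external screening service.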

PC-3 [5] = assay: Cell cycle arrest in human PC3 cells by accumulation at >4N phase at 1 uM after 24 hrs by flow cytometry relative to control; type: functional
[6] = target: RAC-beta serine/threonine-protein kinase (Homo sapiens) (UniProt P31751); assay: Activity of human PKBbeta kinase at 1 uM; summary of the method: as §1
[7] = target: Serine/threonine-protein kinase NLK (Homo sapiens) (UniProt Q9UBE8); assay: Activity of human NLK kinase at 1 uM; summary of the method: as §1
[8] = target: Tyrosine-protein kinase Lck (Homo sapiens) (UniProt P06239); assay: Activity of human Lck kinase at 1 uM; summary of the method: as §2
[9] = target: Ephrin type-B receptor 3 (Homo sapiens) (UniProt P54753); assay: Activity of human EphB3 kinase at 1 uM
[10] = target: Ephrin type-B receptor 1 (Homo sapiens) (UniProt P54762); assay: Activity of human EphB1 kinase at 1 uM; summary of the method: as §2
Chain of Ephrin type-B receptor 1 (Homo sapiens) (P54762 whole entry): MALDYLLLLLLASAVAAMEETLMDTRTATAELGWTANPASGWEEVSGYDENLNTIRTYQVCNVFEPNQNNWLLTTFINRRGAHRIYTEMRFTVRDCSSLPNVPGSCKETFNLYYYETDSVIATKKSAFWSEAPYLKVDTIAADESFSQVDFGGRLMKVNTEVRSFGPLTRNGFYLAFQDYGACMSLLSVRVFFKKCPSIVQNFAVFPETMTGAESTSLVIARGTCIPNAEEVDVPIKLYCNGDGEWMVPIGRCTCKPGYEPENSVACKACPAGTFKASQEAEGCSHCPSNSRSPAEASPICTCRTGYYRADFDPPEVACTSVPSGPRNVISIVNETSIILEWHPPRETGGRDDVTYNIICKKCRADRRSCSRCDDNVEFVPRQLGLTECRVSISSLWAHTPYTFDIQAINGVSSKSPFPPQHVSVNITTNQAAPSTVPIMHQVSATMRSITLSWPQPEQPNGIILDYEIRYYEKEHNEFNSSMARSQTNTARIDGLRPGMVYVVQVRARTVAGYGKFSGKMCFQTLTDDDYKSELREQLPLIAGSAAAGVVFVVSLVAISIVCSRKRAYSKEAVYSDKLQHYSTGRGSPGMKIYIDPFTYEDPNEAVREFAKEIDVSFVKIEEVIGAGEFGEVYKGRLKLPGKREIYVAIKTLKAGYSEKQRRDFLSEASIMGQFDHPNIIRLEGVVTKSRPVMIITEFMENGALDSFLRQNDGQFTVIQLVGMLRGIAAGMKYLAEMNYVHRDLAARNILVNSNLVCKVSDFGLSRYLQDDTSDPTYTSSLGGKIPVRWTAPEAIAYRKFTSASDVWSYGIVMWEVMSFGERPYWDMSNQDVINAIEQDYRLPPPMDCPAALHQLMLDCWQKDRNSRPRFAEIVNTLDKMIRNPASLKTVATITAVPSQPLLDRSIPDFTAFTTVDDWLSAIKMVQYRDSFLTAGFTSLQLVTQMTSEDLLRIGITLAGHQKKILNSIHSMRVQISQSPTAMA

[11] = target: Tyrosine-protein kinase Lyn (Mus musculus) (UniProt P25911); assay: Activity of mouse Lyn kinase at 1 uM; summary of the method: as §1
[12] = target: Ephrin type-A receptor 7 (Homo sapiens) (UniProt Q15375); assay: Activity of human EphA7 kinase at 1 uM; summary of the method: as §2
Chain of Ephrin type-A receptor 7 (Homo sapiens) (Q15375 28-998 limits assumed): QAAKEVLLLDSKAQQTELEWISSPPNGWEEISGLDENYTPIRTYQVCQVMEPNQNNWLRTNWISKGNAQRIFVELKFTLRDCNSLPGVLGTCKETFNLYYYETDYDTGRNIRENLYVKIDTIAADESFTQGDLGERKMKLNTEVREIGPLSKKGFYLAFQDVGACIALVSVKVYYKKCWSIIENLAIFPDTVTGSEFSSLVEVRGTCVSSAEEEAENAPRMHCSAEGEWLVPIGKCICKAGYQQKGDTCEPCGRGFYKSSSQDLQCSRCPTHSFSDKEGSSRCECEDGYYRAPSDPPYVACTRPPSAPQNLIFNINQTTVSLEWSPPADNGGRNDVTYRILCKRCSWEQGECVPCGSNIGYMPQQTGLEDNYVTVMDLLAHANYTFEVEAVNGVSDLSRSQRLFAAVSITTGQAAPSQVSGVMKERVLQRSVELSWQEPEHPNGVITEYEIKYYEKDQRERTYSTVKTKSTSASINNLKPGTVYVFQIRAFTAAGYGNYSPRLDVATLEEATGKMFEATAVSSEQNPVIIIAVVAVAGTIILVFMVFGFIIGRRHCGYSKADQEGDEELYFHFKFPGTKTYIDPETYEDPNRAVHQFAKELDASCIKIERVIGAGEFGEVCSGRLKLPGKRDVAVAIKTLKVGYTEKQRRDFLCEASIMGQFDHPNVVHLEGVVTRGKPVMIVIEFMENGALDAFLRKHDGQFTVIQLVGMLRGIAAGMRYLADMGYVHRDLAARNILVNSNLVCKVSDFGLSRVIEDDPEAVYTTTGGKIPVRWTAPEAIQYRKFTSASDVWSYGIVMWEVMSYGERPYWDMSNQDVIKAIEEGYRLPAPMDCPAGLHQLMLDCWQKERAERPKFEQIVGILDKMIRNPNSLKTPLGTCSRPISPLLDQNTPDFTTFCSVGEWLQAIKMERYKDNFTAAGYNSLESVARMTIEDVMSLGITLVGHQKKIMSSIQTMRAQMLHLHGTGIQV

PC-3 [13] = assay: Cell cycle arrest in human PC3 cells by accumulation at S phase at 4 uM after 24 hrs by flow cytometry relative to control; type: functional
Summary of the method: (§3)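 DNA content profiles by flow cytometry of PC-3 prostate tumor cells exposed to drug diluted in DMSO for 24 or 48 h. Phase distribution was compared with DMSO-treated control cells.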

[14] = target: Serine/threonine-protein kinase 24 (Homo sapiens) (UniProt Q9Y6E0); assay: Activity of human MST3 kinase at 1 uM
[15] = target: Mitogen-activated protein kinase 1 (ERK2) (Mus musculus) (UniProt P63085); assay: Activity of mouse MAPK2 kinase at 1 uM
[16] = target: Serine/threonine-protein kinase MARK1 (Homo sapiens) (UniProt Q9P0L2); assay: Activity of human MARK1 kinase at 1 uM; summary of the method: as §2
Chain of Serine/threonine-protein kinase MARK1 (Homo sapiens) (Q9P0L2 whole entry, looked up): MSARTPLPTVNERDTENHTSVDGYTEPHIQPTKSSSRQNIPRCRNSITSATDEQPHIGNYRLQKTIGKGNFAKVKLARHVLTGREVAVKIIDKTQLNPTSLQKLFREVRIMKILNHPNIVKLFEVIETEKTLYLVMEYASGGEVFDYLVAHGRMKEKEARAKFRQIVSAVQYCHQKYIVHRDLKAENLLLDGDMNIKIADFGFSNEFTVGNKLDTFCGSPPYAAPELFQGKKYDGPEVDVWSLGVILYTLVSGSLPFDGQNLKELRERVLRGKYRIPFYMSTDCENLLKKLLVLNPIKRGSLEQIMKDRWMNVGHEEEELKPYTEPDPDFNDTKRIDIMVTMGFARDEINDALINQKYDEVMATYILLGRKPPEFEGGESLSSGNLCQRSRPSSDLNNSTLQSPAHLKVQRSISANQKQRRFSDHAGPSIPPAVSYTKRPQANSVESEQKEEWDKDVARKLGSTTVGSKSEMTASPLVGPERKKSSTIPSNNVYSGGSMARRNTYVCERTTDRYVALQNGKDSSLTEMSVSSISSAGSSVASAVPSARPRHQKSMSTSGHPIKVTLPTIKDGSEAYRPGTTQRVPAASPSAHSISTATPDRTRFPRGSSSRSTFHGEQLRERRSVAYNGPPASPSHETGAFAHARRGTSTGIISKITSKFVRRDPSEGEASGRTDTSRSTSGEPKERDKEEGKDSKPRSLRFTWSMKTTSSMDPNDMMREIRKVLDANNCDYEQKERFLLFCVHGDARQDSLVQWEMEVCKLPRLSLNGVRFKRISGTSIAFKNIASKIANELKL

[17] = target: Myosin light chain kinase, smooth muscle (Homo sapiens) (UniProt Q15746); assay: Activity of human MLCK kinase at 1 uM
[18] = target: Insulin-like growth factor 1 receptor (Homo sapiens) (UniProt P08069); assay: Activity of human IGF1R kinase at 1 uM
[19] = target: MAP kinase-activated protein kinase 3 (Homo sapiens) (UniProt Q16644); assay: Activity of human MAPKAP-K3 kinase at 1 uM
[20] = target: Mitogen-activated protein kinase 8 (Homo sapiens) (UniProt P45983); assay: Activity of human JNK1-alpha-1 kinase at 1 uM; summary of the method: as §2
Chain of Mitogen-activated protein kinase 8 (Homo sapiens) (P45983 whole entry): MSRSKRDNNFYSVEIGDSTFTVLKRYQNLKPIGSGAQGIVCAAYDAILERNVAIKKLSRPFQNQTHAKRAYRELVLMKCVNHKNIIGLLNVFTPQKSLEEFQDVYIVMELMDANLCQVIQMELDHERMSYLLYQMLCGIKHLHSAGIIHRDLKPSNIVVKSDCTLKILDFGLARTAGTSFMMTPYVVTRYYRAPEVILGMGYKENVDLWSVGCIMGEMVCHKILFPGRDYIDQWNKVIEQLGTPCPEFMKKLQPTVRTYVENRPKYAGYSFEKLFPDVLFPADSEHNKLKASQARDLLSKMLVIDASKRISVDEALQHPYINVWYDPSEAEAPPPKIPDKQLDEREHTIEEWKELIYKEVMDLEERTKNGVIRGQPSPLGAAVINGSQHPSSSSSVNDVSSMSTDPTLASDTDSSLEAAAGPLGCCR

[21] = target: Fibroblast growth factor receptor 4 (Homo sapiens) (UniProt P22455); assay: Activity of human FGFR4 kinase at 1 uM
Chain of Fibroblast growth factor receptor 4 (Homo sapiens) (P22455 22-802 limits assumed): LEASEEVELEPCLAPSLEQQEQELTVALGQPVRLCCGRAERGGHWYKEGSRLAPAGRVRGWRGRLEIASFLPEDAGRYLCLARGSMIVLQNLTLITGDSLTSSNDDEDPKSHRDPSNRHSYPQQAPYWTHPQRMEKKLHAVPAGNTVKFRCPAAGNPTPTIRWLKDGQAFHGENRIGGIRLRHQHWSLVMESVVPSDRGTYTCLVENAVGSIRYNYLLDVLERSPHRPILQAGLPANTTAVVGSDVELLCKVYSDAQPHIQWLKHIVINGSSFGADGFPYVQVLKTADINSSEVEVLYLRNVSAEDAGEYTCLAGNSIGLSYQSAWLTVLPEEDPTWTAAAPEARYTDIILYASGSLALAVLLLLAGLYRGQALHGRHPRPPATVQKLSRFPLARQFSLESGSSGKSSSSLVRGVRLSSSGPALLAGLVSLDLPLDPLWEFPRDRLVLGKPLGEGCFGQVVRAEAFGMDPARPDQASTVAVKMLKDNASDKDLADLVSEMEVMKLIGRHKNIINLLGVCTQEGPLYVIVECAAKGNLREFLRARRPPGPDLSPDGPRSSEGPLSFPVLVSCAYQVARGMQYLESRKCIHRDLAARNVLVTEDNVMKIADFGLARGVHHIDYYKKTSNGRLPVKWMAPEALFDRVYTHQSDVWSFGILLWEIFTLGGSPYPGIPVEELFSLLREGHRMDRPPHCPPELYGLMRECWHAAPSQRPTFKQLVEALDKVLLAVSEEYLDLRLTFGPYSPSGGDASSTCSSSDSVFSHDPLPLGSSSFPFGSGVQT

[22] = target: Dual specificity protein kinase CLK3 (Homo sapiens) (UniProt P49761); assay: Activity of human CLK3 kinase at 1 uM
[23] = target: Death-associated protein kinase 1 (Homo sapiens) (UniProt P53355); assay: Activity of human DAPK1 kinase at 1 uM; summary of the method: as §2
[24] = target: MAP kinase-activated protein kinase 5 (Homo sapiens) (UniProt Q8IW41); assay: Activity of human PRAK kinase at 1 uM; summary of the method: as §1
[25] = target: Cyclin-dependent kinase 7/ cyclin H (Homo sapiens) (UniProt P51946+P50613); assay: Activity of human CDK7/cyclin H/MAT1 kinase at 1 uM; type: protein-complex assay; summary of the method: as §2
[26] = target: Tyrosine-protein kinase BTK (Homo sapiens) (UniProt Q06187); assay: Activity of human BTK kinase at 1 uM
[27] = target: Protein-tyrosine kinase 6 (Homo sapiens) (UniProt Q13882); assay: Activity of human BRK kinase at 1 uM
[28] = target: Misshapen-like kinase 1 (Homo sapiens) (UniProt Q8N4C8); assay: Activity of human MINK kinase at 1 uM
[29] = target: Macrophage-stimulating protein receptor (Homo sapiens) (UniProt Q04912); assay: Activity of human Ron kinase at 1 uM; summary of the method: as §1
[30] = target: Serine/threonine-protein kinase BRSK2 (Homo sapiens) (UniProt Q8IWQ3); assay: Activity of human BrSK2 kinase at 1 uM
Calu-6 = assay: Antiproliferative activity against human Calu6 cells after 96 hrs by BrdU cell proliferation ELISA; type: functional, cell-based; conditions: Calu-6, 96 h
Summary of the method: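 BrdU incorporation proliferation assay on cultured human tumor lines; IC50 values derived from growth inhibition.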

[31] = Plasma concentration in human HCT116 cells xenografted in mouse at 30 mg/kg, po after 24 hrs; type: ADME, organism-based, HCT-116; design: dose 30 mg/kg, route oral
[32] = Inhibition of PKC by radioactive flashplate assay
[33] = target: Protein kinase C alpha type (Homo sapiens) (UniProt P17252); assay: Activity of human PKCalpha kinase at 1 uM; summary of the method: as §1
PC-3 [34] = assay: Antitumor activity against human PC3 cells xenografted into athymic nude NCR nu/nu mouse at 10 mg/kg, po BID after 21 days relative to control; type: functional
Summary of the method: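 Oral dosing for 21 days in 10% hydroxypropyl-β-cyclodextrin/5% sodium bicarbonate. Caliper volumes, L × W2 × 0.5. TGI = (Δcontrol − Δtreated average volume) × 100/Δcontrol.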

[35] = target: Tyrosine-protein kinase Fgr (Homo sapiens) (UniProt P09769); assay: Activity of human FGR kinase at 1 uM; summary of the method: as §2
[36] = target: Homeodomain-interacting protein kinase 2 (Homo sapiens) (UniProt Q9H2X6); assay: Activity of human HIPK2 kinase at 1 uM; summary of the method: as §2
[37] = target: Serine/threonine-protein kinase PAK 3 (Homo sapiens) (UniProt O75914); assay: Activity of human PAK3 kinase at 1 uM; summary of the method: as §1
[38] = target: Phosphorylase b kinase gamma catalytic chain, liver/testis isoform (Homo sapiens) (UniProt P15735); assay: Activity of human PhKgamma2 kinase at 1 uM; summary of the method: as §1
Chain of Phosphorylase b kinase gamma catalytic chain, liver/testis isoform (Homo sapiens) (P15735 whole entry, canonical isoform): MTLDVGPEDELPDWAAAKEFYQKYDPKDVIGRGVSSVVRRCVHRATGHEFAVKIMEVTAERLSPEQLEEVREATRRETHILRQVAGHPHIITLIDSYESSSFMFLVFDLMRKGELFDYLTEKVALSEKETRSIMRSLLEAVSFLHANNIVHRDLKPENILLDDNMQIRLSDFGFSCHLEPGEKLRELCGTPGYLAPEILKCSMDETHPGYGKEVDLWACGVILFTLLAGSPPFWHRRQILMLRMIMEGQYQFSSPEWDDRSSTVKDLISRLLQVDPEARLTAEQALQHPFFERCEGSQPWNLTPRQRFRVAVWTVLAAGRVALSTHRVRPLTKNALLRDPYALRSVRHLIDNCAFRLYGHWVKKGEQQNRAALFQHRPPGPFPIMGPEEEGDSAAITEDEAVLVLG

[39] = target: Serine/threonine-protein kinase MRCK beta (Homo sapiens) (UniProt Q9Y5S2); assay: Activity of human MRCKbeta kinase at 1 uM
PC-3 [40] = assay: Cell cycle arrest in human PC3 cells by accumulation at G2/M phase at 1 uM after 24 hrs by flow cytometry relative to control; type: functional; summary of the method: as §3
[41] = target: cGMP-dependent protein kinase 1 (Homo sapiens) (UniProt Q13976); assay: Activity of human PKG1alpha kinase at 1 uM; summary of the method: as §2
Chain of cGMP-dependent protein kinase 1 (Homo sapiens) (Q13976 whole entry): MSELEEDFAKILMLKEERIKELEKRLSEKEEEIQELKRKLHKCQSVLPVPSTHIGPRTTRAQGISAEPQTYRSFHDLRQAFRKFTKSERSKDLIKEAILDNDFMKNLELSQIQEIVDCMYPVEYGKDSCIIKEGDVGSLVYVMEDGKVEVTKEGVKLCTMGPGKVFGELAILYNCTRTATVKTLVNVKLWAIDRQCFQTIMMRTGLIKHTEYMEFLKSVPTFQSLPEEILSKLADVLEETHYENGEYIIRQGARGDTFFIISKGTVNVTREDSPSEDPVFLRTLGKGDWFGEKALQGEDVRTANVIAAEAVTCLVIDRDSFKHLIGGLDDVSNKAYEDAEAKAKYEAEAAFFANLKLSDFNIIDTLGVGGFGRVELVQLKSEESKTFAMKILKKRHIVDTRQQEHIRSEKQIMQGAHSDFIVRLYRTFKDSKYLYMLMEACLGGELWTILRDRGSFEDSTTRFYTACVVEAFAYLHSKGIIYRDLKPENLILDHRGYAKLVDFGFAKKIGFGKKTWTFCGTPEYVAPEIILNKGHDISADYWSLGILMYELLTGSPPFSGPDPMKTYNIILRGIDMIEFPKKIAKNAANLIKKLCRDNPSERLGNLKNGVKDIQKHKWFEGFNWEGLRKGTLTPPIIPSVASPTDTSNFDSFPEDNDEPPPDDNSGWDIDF

inhibition [1]: 76%
concentration at 8 h [2]: 7.4 µM
Activity [3]: 99%
Activity [4]: 46%
Activity [6]: 104%
Activity [7]: 104%
Activity [8]: 59%
Activity [9]: 95%
Activity [10]: 35%
Activity [11]: 52%
Activity [12]: 67%
Activity [14]: 107%
Activity [15]: 105%
Activity [16]: 106%
Activity [17]: 95%
Activity [18]: 88%
Activity [19]: 104%
Activity [20]: 122%
Activity [21]: 115%
Activity [22]: 81%
Activity [24]: 110%
Activity [25]: 105%
Activity [26]: 90%
Activity [27]: 104%
Activity [28]: 104%
Activity [29]: 94%
Activity [30]: 99%
IC50 (Calu-6): 220 nM
concentration at 24 h [31]: 0.4 µM
IC50 [32]: > 100000 nM
Activity [33]: 108%
Activity [35]: 36%
Activity [36]: 112%
Activity [37]: 94%
Activity [38]: 98%
Activity [39]: 107%
Activity [41]: 103%
SMILES: O=C(O)c1ccc(Nc2ncc3c(n2)-c2ccc(Cl)cc2C(c2c(F)cccc2F)=NC3)cc1 [MLN-8054]
Activity (PC-3 [5]): 3.7%
Activity (PC-3 [13]): 13.2%
Activity [23]: 114%
Activity (PC-3 [34]): 73%
Activity (PC-3 [40]): 45.4%

Reference: ChEMBL document CHEMBL1147076, “Antitumor activity of MLN8054, an orally active small-molecule inhibitor of Aurora A kinase” (Proc Natl Acad Sci U S A, 2007)
